The test system of one assay is Escherichia coli. The assay can be described thus: Antimicrobial activity against Escherichia coli ATCC […] after 18 to 24 hrs by alamar blue assay. The assay is classed as functional. Conditions: Escherichia coli; for MIC: read-out: MIC. The gist of the method:
(§1)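 Broth microdilution per NCCLS in Mueller-Hinton broth, 8-point twofold dilutions, 384-well format. Exponential-phase cells at 5 × 10^5 cells/ml incubated with compound 18–24 h at 37 °C, then 20% Alamar blue added and fluorescence read. MIC90 taken as the lowest concentration preventing at least 90% bacterial growth.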
For orientation: Alamar Blue is a resazurin reagent that responds to reducing activity.

Assay [1] in a line: Inhibition of transglycosylase assessed as inhibition of NBD- labelled lipid II polymerization at 100 uM. The gist of the method: (§2)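 100 µM NBD-labelled lipid II incubated 30 min with full-length PBP (EC, SA or Mtb) and 10 ng/µl N-acetylmuramidase in 50 mM Tris-HCl pH 8.0, 10 mM MgCl2, 0.1% Triton X-100, 10% DMSO, 15% MeOH. Supernatant run on anion-exchange HPLC with 20 mM–0.5 M ammonium acetate gradient. Inhibition calculated from substrate peak-area percentage. IC50 determined. S. aureus strains share one SA enzyme.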

The subject of assay [2] is Mycolicibacterium smegmatis. Briefly: Antimicrobial activity against Mycobacterium smegmatis BCRC 11565 after 18 to 24 hrs by alamar blue assay. Format: functional. Particulars: Mycolicibacterium smegmatis, BCRC 11565; for MIC: read-out: MIC. The gist of the method:
as §1

The subject of the next assay is Bacillus subtilis. Briefly: Antimicrobial activity against Bacillus subtilis ATCC 23857 after 18 to 24 hrs by alamar blue assay. The assay is classed as functional. The essentials: as §1
A further assay has as its system Acinetobacter baumannii. Briefly: Antimicrobial activity against Acinetobacter baumannii ATCC 49139 after 18 to 24 hrs by alamar blue assay. Format: functional. Particulars: Acinetobacter baumannii, ATCC 49139; read-out: MIC. The essentials: as §1
The test system of assay [3] is Staphylococcus aureus. Briefly: Antimicrobial activity against methicillin-resistant Staphylococcus aureus ATCC 33592 after 18 to 24 hrs by alamar blue assay. Format: functional. Particulars: Staphylococcus aureus, ATCC 33592; for MIC: read-out: MIC. The essentials:
(§3)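 Broth microdilution per NCCLS standard, Mueller-Hinton broth, 8-point twofold dilutions; exponentially growing cells at 5 10^5 cells/ml with compound, 18–24 h at 37 C; 20% Alamar blue added, fluorescence read; MIC90 taken as lowest concentration preventing at least 90% growth.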

For a further assay, the system named is Pseudomonas aeruginosa. Briefly: Antimicrobial activity against Pseudomonas aeruginosa ATCC 25619 after 18 to 24 hrs by alamar blue assay. Particulars: Pseudomonas aeruginosa, ATCC 25619; read-out: MIC. Format: functional. The essentials: as §1
The nature of assay [4]: Inhibition of transglycosylase assessed as inhibition of NBD- labelled lipid II polymerization. The gist of the method:
as §2

A further assay has as its system Serratia marcescens. The assay can be described thus: Antimicrobial activity against Serratia marcescens ATCC 14756 after 18 to 24 hrs by alamar blue assay. Particulars: Serratia marcescens, ATCC 14756; read-out: MIC. Format: functional. The gist of the method:
as §1

Assay [5] concerns Staphylococcus aureus. Briefly: Antimicrobial activity against methicillin-resistant Staphylococcus aureus isolate NTUH4722 after 18 to 24 hrs by alamar blue assay. The assay is classed as functional. The gist of the method:
as §3

Assay [6] has as its system Stenotrophomonas maltophilia. The assay can be described thus: Antimicrobial activity against Stenotrophomonas maltophilia ATCC 13637 after 18 to 24 hrs by alamar blue assay. Particulars: Stenotrophomonas maltophilia, ATCC 13637; read-out: MIC. The assay is classed as functional. The essentials:
as §1

Assay [7] in a line: Displacement of fluorescein-labeled moenomycin from transglycosylase at 100 uM after 30 mins by fluorescence anisotropy binding assay.
Assay [8] has as its system Staphylococcus aureus. The assay can be described thus: Antimicrobial activity against oxacillin- and methicillin-resistant Staphylococcus aureus isolate Sa-OXA-R2 after 18 to 24 hrs by alamar blue assay. Format: functional. The essentials:
as §3

The test system of assay [9] is Staphylococcus aureus. The assay can be described thus: Antimicrobial activity against Staphylococcus aureus ATCC 29213 after 18 to 24 hrs by alamar blue assay.
Assay [10] in a line: Displacement of fluorescein-labeled moenomycin from transglycosylase in Escherichia coli ATCC […] assessed as inhibition of lipid II polymerization after 30 mins by fluorescence anisotropy binding assay. Further details: species or system Staphylococcus aureus. The essentials: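 Full-length bifunctional PBP (TGase) at 10 µg/ml mixed with 100 nM fluorescent moenomycin in 10 mM Tris, 100 mM NaCl, pH 8.0, in 1536-well plates. 1 µl of 1 mM compound stock added. 10 µM moenomycin and 2.5% DMSO served as positive and negative controls. After 30 min, drop in fluorescence anisotropy read. Ki derived from Kd and IC50. Same SA enzyme serves all S. aureus strains.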
(Fluorescence polarisation rises when a labelled molecule tumbles more slowly, as on binding a larger partner.)

A short description of assay [11]: Inhibition of transglycosylase in Staphylococcus aureus ATCC 33592 assessed as inhibition of NBD- labelled lipid II polymerization. The essentials: as §2
The nature of assay [12]: Inhibition of transglycosylase in Staphylococcus aureus ATCC 29213 assessed as inhibition of NBD- labelled lipid II polymerization. The essentials: as §2
The nature of assay [13]: Inhibition of transglycosylase in Escherichia coli ATCC […] assessed as inhibition of NBD- labelled lipid II polymerization. The essentials:
as §2

A short description of assay [14]: Inhibition of transglycosylase in Staphylococcus aureus isolate NTUH4722 assessed as inhibition of NBD- labelled lipid II polymerization. The gist of the method:
as §2

Assay [15] concerns Staphylococcus aureus. Briefly: Antimicrobial activity against wild-type Staphylococcus aureus ATCC 29213 after 18 to 24 hrs by alamar blue assay. Particulars: Staphylococcus aureus, ATCC 29213.
Assay [16] can be described thus: Inhibition of transglycosylase in Staphylococcus aureus isolate Sa-OXA-R2 assessed as inhibition of NBD- labelled lipid II polymerization. The essentials:
as §2

≈ marks a conversion by molar mass, not a printed value.

Take `O=C(c1ccc(Cl)cc1)c1cc(NC(=O)c2cc(Cl)cc(Br)c2O)c(Cl)cc1Cl`: the MIC in the assay with Escherichia coli was 8 µg/mL (≈ 15 µM); in [2] it was 0.5 µg/mL (≈ 0.936 µM); against Bacillus subtilis it was less than 0.03 µg/mL; with Acinetobacter baumannii, 16 µg/mL (≈ 30 µM); in the assay on Staphylococcus aureus [3], 0.25 µg/mL (≈ 0.468 µM); with Pseudomonas aeruginosa, 16 µg/mL (≈ 30 µM). Further, the minimal inhibitory concentration (MIC) with Serratia marcescens was determined as 16 µg/mL (≈ 30 µM); against Staphylococcus aureus [5], 0.25 µg/mL (≈ 0.468 µM); in [6], 16 µg/mL (≈ 30 µM); in the assay with Staphylococcus aureus [8], 0.25 µg/mL (≈ 0.468 µM); against Staphylococcus aureus [9] it was 0.25 µg/mL (≈ 0.468 µM). Moreover, the inhibition is 90% in assay [1] and 92% in [7]. The IC90 in assay [4] turned out to be 100 µM.

In the case of `O=C(Nc1ccc(Cl)c(Cl)c1)c1cc(Cl)cc(Cl)c1O` [3,3',4',5-TETRACHLOROSALICYLANILIDE], the MIC is 8 µg/mL (≈ 22.8 µM) in the assay on Escherichia coli; 0.5 µg/mL (≈ 1.42 µM) in [2]; less than 0.03 µg/mL against Bacillus subtilis; 16 µg/mL (≈ 45.6 µM) with Acinetobacter baumannii; 1 µg/mL (≈ 2.85 µM) with Staphylococcus aureus [3]; 16 µg/mL (≈ 45.6 µM) in the assay with Pseudomonas aeruginosa. Besides, the minimum inhibitory concentration (MIC) with Serratia marcescens was 16 µg/mL (≈ 45.6 µM); against Staphylococcus aureus [5], 1 µg/mL (≈ 2.85 µM); in assay [6], 16 µg/mL (≈ 45.6 µM); in the assay with Staphylococcus aureus [8], 1 µg/mL (≈ 2.85 µM); in the assay with Staphylococcus aureus [9], 0.25 µg/mL (≈ 0.712 µM). The figures for the inhibition in assay [1] and in assay [7] were 0% and 90%, respectively.

`O=C(Nc1ccc(Cl)c(Cl)c1)c1ccc([N+](=O)[O-])o1`: the MIC is 256 µg/mL (≈ 850 µM) in the assay with Escherichia coli; 0.5 µg/mL (≈ 1.66 µM) in assay [2]; 0.06 µg/mL (≈ 0.199 µM) in the assay on Bacillus subtilis; 12 µg/mL (≈ 39.9 µM) in the assay on Acinetobacter baumannii; 2 µg/mL (≈ 6.64 µM) with Staphylococcus aureus [3]; 128 µg/mL (≈ 425 µM) in the assay with Pseudomonas aeruginosa. Besides, the MIC was 32 µg/mL (≈ 106 µM) in the assay on Serratia marcescens; 4 µg/mL (≈ 13.3 µM) against Staphylococcus aureus [5]; 32 µg/mL (≈ 106 µM) in assay [6]; greater than 4 µg/mL with Staphylococcus aureus [8]; 2 µg/mL (≈ 6.64 µM) in the assay with Staphylococcus aureus [9]. Also, the figures for the inhibition in assay [1] and in [7] were 0% and 96%, respectively.

`O=C(c1ccc(Cl)cc1)c1ccc(Oc2ccc(Cl)cc2)c(NC(=O)c2cc(I)cc(I)c2O)c1`: the MIC90 was greater than 512 µM in the assay on Escherichia coli; 44 µM (≈ 32.1 µg/mL) in assay [2]; 5.5 µM (≈ 4.02 µg/mL) in the assay on Staphylococcus aureus [3]; 11 µM (≈ 8.03 µg/mL) against Staphylococcus aureus [5]; 11 µM (≈ 8.03 µg/mL) with Staphylococcus aureus [15]; 11 µM (≈ 8.03 µg/mL) against Staphylococcus aureus [8]. The MIC in the assay on Bacillus subtilis is less than 0.03 µg/mL; in the assay on Acinetobacter baumannii, 16 µg/mL (≈ 21.9 µM); in the assay on Pseudomonas aeruginosa, 16 µg/mL (≈ 21.9 µM); with Serratia marcescens, 16 µg/mL (≈ 21.9 µM); in [6] it was 16 µg/mL (≈ 21.9 µM). In addition, the inhibition constant (Ki) in assay [10] was found to be 68 µM. Besides, the IC50 is 9.3 µM in assay [11]; 9.3 µM in [12]; 2.1 µM in assay [13]; 9.3 µM in assay [14]; 9.3 µM in assay [16]. In assay [4], the IC90 was less than 25 µM.

`COc1cccc(-c2coc3c(C)c4oc(=O)c(CCC(=O)O)c(C)c4cc23)c1`: the MIC in the assay with Escherichia coli is greater than 256 µg/mL; in assay [2], 1 µg/mL (≈ 2.55 µM); in the assay with Bacillus subtilis it was greater than 64 µg/mL; in the assay on Acinetobacter baumannii, greater than 256 µg/mL; in the assay with Staphylococcus aureus [3], 2.5 µg/mL (≈ 6.37 µM); in the assay with Pseudomonas aeruginosa, greater than 256 µg/mL. The MIC was greater than 256 µg/mL in the assay with Serratia marcescens; 2.5 µg/mL (≈ 6.37 µM) with Staphylococcus aureus [5]; greater than 256 µg/mL in [6]; 2.5 µg/mL (≈ 6.37 µM) against Staphylococcus aureus [8]; 2.5 µg/mL (≈ 6.37 µM) against Staphylococcus aureus [9]. Moreover, the inhibition worked out at 0% in assay [1] and 90% in assay [7].

For orientation: MIC means the lowest concentration that inhibits growth of the organism. Broadly, the inhibition is how much of the control response was suppressed. As a reminder, the IC90 is the point of the concentration-response curve where the effect stands at 90%. For orientation: MIC90 means an inhibitory concentration at the 90% level, which refers to growth in some studies and to a panel of isolates in others. Higher therefore signals weaker potency. What is called Ki is the equilibrium dissociation constant of an inhibitor or competing ligand from its target. A word on the IC50: it is the midpoint of a concentration-inhibition curve.

Values taken from ChEMBL document CHEMBL1629439, “High-throughput identification of antibacterials against methicillin-resistant Staphylococcus aureus (MRSA) and the transglycosylase” (Bioorg Med Chem, 2010).
